This is one part of a sample in which hits are shown more often than they occur.
HSF1 inh – HSF1 inhibition; NIH3T3-HGL HSE-luciferase, MG132-induced, luminescence 8 h; hits give low values; activity change, negative = inhibition, % at 7.5 µM (by protocol); actives 0.77% (n = 300,000); AID 2098;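 active = more than half of replicate wells show activity change below -50%, luminescence cut by over half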;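 note: luciferase reports HSF-1 transcriptional activity via heat shock element; 0% = median of DMSO wells and -100% = zero luminescence signal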
Hsp70 act – transcriptional activators of Hsp70; actives 0.04% (n = 200,000); AID 1203; HeLa Hsp70 promoter luciferase reporter, luminescence; scaled: vehicle 0, proteasome-inhibitor control 100%; activation, % at 10 µM;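 active = activation above the mean across all tested compounds plus 3 SD, cutoff set per campaign, cut at about 5.5% in these data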;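 note: 100% = MG132 at 30 µM as the positive control and 0% = DMSO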
L major viab – reduces viability of Leishmania major promastigotes | resazurin fluorescence viability | inhibition, % at 10 µM | actives 9% (n = 200,000); in the data active = inhibition above about 50%;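 note: promastigotes grown with compound for 44 hours at 28 °C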
HSF-1 act – increases HSF-1 driven luciferase reporter signal. NIH3T3-HGL HSF-1 luciferase reporter, MG132, 8 h; 100% = twice DMSO control signal. activation, % at 9 µM. actives 1.7% (n = 300,000). AID 504408;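 active = mean replicate activation of at least 50% with a set share of replicates each reaching 50%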;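 note: 0% = median of the neutral control wells and 100% = twice that signal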
T cruzi repl – blocks replication of Trypanosoma cruzi; T. cruzi beta-gal in NIH3T3, luminescence, 90 h; inhibition, % (no concentration beside the values); actives 1.4% (n = 300,000); AID 1885;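 active = mean inhibition across valid replicates above about 55%, limit read from the data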;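 note: signal also drops with host cell toxicity which is not excluded here; 0% = plate median of DMSO wells and 100% = zero luminescence signal; higher percent means less beta-gal luminescence so fewer parasites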
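Assay system: NIH/3T3 fibroblasts plus reporter T. cruzi. Amount: NIH/3T3 cells, 5,000 per well. Buffer or medium: DMEM, 2% fetal bovine serum. Doses: compound pinned at 50 nL/well, DMSO. Schedule: ≥90 h infection period, 3 h prior cell attachment. Signal: luminescent β-galactosidase signal after 60 min lysis. Read-out: parasite load inhibition, %.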
The depositor's hits bear a star; . = not tested or not shown.

SMILES | HSF1 inh | Hsp70 act | L major viab | HSF-1 act | T cruzi repl
C#CCNC(=O)C1=C[C@@H](c2ccc3c(c2)OCO3)C[C@@H](OCCCCO)O1 | 2.6 | . | . | -12.6 | 11.3
Cc1cc(C)nc(SC2c3cccc4cccc(c34)C2NS(=O)(=O)c2ccccc2)n1 (stereo not given) | 11.6 | -0.3 | 24.8 | 38.8 | 56.8*
Cc1ccc(-c2n[nH]c(=S)n2/N=C/c2ccncc2)cc1 | . | -0.3 | 0.1 | . | -6.0
CCCC(c1nnnn1Cc1ccc(OC)cc1)N1CCN(C(=O)c2ccco2)CC1 (stereo not given) | 1.2 | . | . | -6.6 | 7.0
Cc1ccc(S(=O)(=O)NC(=O)Nc2cc(C(C)(C)C)on2)cc1 | -8.1 | . | . | -0.7 | -8.1
C/C(=N/NC(=O)c1cc(O)c(O)c(O)c1)c1ccc([N+](=O)[O-])cc1 | -6.9 | 0.0 | -12.7 | 1.2 | 17.9
c1cc(CNc2ccc3c(c2)OCCO3)ccn1 | -77.8* | 3.0 | -3.6 | -79.9 | -4.5
O=C1CC(NS(=O)(=O)c2cccnc2)CN1c1ccccc1 (stereo not given) | -3.5 | . | . | 3.4 | -7.5
CN(c1ccccc1)S(=O)(=O)c1nnc(NC(=O)COc2ccccc2F)s1 | -72.1* | . | . | -78.2 | -12.9
CCOc1cc(CNCCCN2CCOCC2)cc(Cl)c1OCC(=O)NC(C)(C)C | 2.0 | . | . | 2.9 | 51.2
Cc1ccc(NC(=O)CN(C)Cc2c(O)ccc3ccccc23)cc1 | 3.7 | . | . | -3.8 | -13.5
c1ccc(CN2CCN(c3nc(N4CCOCC4)c4ccccc4n3)CC2)cc1 | -8.1 | -0.4 | 43.7 | -2.5 | 36.8
O=C(CSc1ncnc2c1nnn2Cc1ccc(F)cc1)NCC1CCCO1 (stereo not given) | 43.9 | . | . | 62.6* | -14.8
COc1ccc(C(=O)C/C(=C\C(=O)c2ccc(C)cc2)c2ccccc2)cc1 | -0.7 | 0.1 | 52.4* | 23.9 | 63.8*
Fc1ccc(NCc2nnc(SCc3ccccc3)o2)cc1 | 1.9 | -0.3 | -4.0 | 8.4 | -0.4
NNc1nc2c(-c3cccc(C(F)(F)F)c3)nnn2c2ccccc12 | 1.5 | . | . | 17.4 | -2.2
Cc1[nH]c2ccccc2c1C(=O)COC(=O)CCS(=O)(=O)c1ccccc1Cl | 1.7 | -0.2 | 60.2* | 5.2 | -6.5
CCOC(=O)c1cnc2ccc(C)cc2c1Sc1ccccc1C(=O)OC | 1.7 | -0.1 | -0.4 | -9.2 | 61.4*
O=C(CCS(=O)(=O)c1cccc2nonc12)Nc1ccc(Br)cc1 | -3.1 | . | . | 18.3 | 4.1
Cc1ccc(OCC(=O)c2c[nH]c3ccccc23)c([N+](=O)[O-])n1 | 3.5 | -0.1 | 1.8 | 0.3 | -7.4
O=C(Cn1cc([N+](=O)[O-])cn1)NCC1CCCO1 (stereo not given) | -62.9* | -0.2 | 44.4 | -71.4 | -8.2
O=C(Nc1cccc(S(=O)(=O)N2CCOCC2)c1)c1cn(-c2ccccc2)nc1-c1ccc(F)cc1 | 0.6 | -0.3 | 99.5* | 6.6 | 57.2*
Cc1ccc(-c2nc(N/N=C/c3ccncc3)c3ccccc3n2)cc1 | 31.7 | -0.7 | 0.7 | 35.4 | 7.8
COc1cccc(CC2(CO)CCCN(Cc3cc4ccccc4[nH]3)C2)c1 (stereo not given) | -0.4 | 0.2 | 74.1* | 0.9 | 67.3*
O=C(CCC1CCCC1)N1CCC(N2CCCCCC2)CC1 | -4.2 | -0.4 | 91.0* | -1.1 | -4.7
SMILES | HSF1 inh | Hsp70 act | L major viab | HSF-1 act | T cruzi repl
CC(C)(C)OC(=O)N1CCN(C(=O)c2[nH]cnc2C(=O)NCC(=O)OCc2ccccc2)CC1 | -87.9* | . | . | -90.3 | -26.1
COC(=O)c1ccc(COC(=O)CCS(=O)(=O)c2ccc(C)cc2)cc1 | -7.9 | -0.1 | -1.4 | -3.6 | -9.8
Cc1ccc(NC(=O)CNC(c2ccccc2)c2ccccc2)c(F)c1 | 1.3 | -0.1 | 71.2* | -10.0 | 21.8
Cc1ccccc1N(CC(=O)N/N=C/c1ccc(F)cc1)C(=O)c1ccccc1 | 4.1 | -0.2 | 99.2* | -0.2 | 8.6
O=[N+]([O-])c1ccc(/C=N/n2c(CO)nc3ccccc32)s1 | 16.9 | -0.4 | 100.5* | 18.0 | 67.2*
O=c1cc(CN2CCN(Cc3ccccc3)CC2)c2ccc(O)cc2o1 | -9.8 | . | . | -27.2 | 55.9*
Cc1cccc(NS(=O)(=O)c2ccc3c(c2)OCCO3)c1 | 1.3 | -0.2 | 73.7* | 0.2 | -11.7

Compound activity: PubChem BioAssay, several laboratories
